Compound activity: PubChem BioAssay, several laboratories
Hits are enriched below; roughly 4.6% of the tested compounds scored in any of these assays.
HDAC3 inhib: inhibitors of human histone deacetylase 3; inhibition, % at 8.3 µM; 320,000 compounds, 0.15% hits; AID 2718; recombinant HDAC3, fluorogenic peptide/trypsin coupled, fluorescence; O15379; in the data active = inhibition above about 26%, passing the limit was not always enough; inconclusive = no clear call, values can overlap the other calls
FAS TE block: inhibitors of human fatty acid synthase thioesterase domain | inhibition, % at 15 µM | P49327 | recombinant FAS-TE, OMFH fluorogenic substrate, fluorescence endpoint | 360,000 compounds, 0.67% hits;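 active = compounds whose normalised, plate-corrected inhibition of enzyme fluorescence in the single-dose primary screen is 50% or more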;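 also: 0% = DMSO with enzyme and 100% = substrate without enzyme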
M18AAP inhibitor: blocks P. falciparum M18 aspartyl aminopeptidase; recombinant PfM18AAP, H-Glu-NHMec fluorogenic cleavage; 290,000 compounds, 1.2% hits; inhibition, % at 7.35 µM;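 active = inhibition above the campaign mean inhibition over all tested compounds plus 3 SD, cut at about 28% in these data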;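 also: 0% = plate median of test compound wells and 100% = 2 mM ZnCl2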
Rtt109 HAT inh: inhibitors of Candida albicans Rtt109/Vps75 histone acetyltransferase; inhibition, % at 34.9 µM; purified Rtt109/Vps75, ThioGlo CoA-SH fluorescence, 4 h; Q5AAJ8; 330,000 compounds, 0.16% hits;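 active = inhibition of at least 50% in every replicate; inconclusive = best replicate reaches 50% inhibition but some replicates fall short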
UCH37 inh: inhibitors of human deubiquitinating enzyme UCH37; purified proteasome/UCH37, Ub-AMC cleavage fluorescence; Q9Y5K5; inhibition, % (test concentration not listed); 330,000 compounds, 0.33% hits;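 active = mean inhibition over replicate wells above about 20%, limit read from the data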;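 also: 0% = compound-free wells with enzyme and 100% = wells lacking proteasome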
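Reagent: Ub-AMC substrate; assay system: Proteasome-associated human UCH37 deubiquitinase; controls: no-proteasome and no-compound wells; read-out: % inhibition of Ub-AMC cleavage fluorescence; timing: 30 min preincubation with enzyme, 25 min cleavage at room temperature; signal: AMC fluorescence from Ub-AMC cleavage, excitation 355 nm, emission 460 nm; buffer or medium: Tris-HCl pH 7.4 plus ovalbumin, ATP-MgCl2, DTT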
ALR H2O2 inh: blocks human ALR sulfhydryl oxidase activity; 290,000 compounds, 3.8% hits; inhibition, % (concentration not given with the values); P55789; purified ALR, DTT oxidation, H2O2 HRP-luminol luminescence; AID 485317;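 active = mean replicate inhibition above about 79%, with every replicate also reaching it, limit read from the data; inconclusive = only one of the two criteria met; inactive = mean below limit and not every replicate reaching it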
* hit, by the source's call; i = inactive; ? = inconclusive; · = no result given; ! = not confirmed by another sample.

SMILES	HDAC3 inhib	FAS TE block	M18AAP inhibitor	Rtt109 HAT inh	UCH37 inh	ALR H2O2 inh
O=c1[nH]c(=S)n(CCC2=CCCCC2)c(O)c1/C=N/Nc1ccccc1	5	5	10	28	1	97*
COc1ccc(N2C(=O)CC(N3CCC(n4c(=O)[nH]c5ccccc54)CC3)C2=O)cc1 (configuration not stated)	4	-5	-65	-12	4	-5
O=c1ccc2ccc(OCc3ccccc3)cc2o1	-8	11	2	-4	-58	-4
Cc1cccc(CSc2nc3c(cc2C#N)CN(C)CC3)c1	1	-5	2	·	1	-100
O=c1[nH]c2ccccc2n1CCCN1CCC(n2c(=O)[nH]c3cc(Cl)ccc32)CC1	-1	3	4	20	6	-7
O=C(O)c1cc[c]([Hg][Cl])cc1	95*	13	·	-13	·	?
Cc1ccc(OCCn2cc(/C=C(\C#N)C(=O)NCC3CCCO3)c3ccccc32)cc1C (configuration not stated)	6	20	-15	6	-1	-2
COc1cc(C(=O)NN=CC23CC[C@@H](O)CC2(O)CC[C@@H]2[C@@H]3CCC3(C)C(C4=CC(=O)OC4)CCC23O)ccc1O (some centres not stated)	·	·	·	·	3	·
C/C(=N\NC(=S)Nc1ccccc1)c1c(O)n(C)c(=O)n(C)c1=O	?	7	17	-2	11	92*
CN(C)P1(N(C)C)=Nc2c(c(N)nn2C)C(c2ccccc2)=N1	-4	-7	3	11	3	86*
COP(=O)(OC)C(C=O)=NNc1ccc([N+](=O)[O-])cc1	·	·	·	·	20*	·
O=c1c([N+](=O)[O-])cn(O)cc1[N+](=O)[O-]	·	-4	·	-3	·	·
CC1=NCCc2c1[nH]c1cc(O)ccc21	-67	-145	·	i	-470	99*
CCN(CC)c1ccc(N=Cc2c(O)n(Cc3ccccc3)c(=O)[nH]c2=O)cc1	7	-37	15	-4	-7	-8
C#C[C@@]1(O)CCC2C3CCC4=CC(=NOCC(=O)NC(C(=O)O)C(C)O)CC[C@]4(C)C3CC[C@@]21C (some centres not stated)	·	·	·	·	4	·
COc1cccc(-c2nn(CCC#N)cc2C(=O)Nc2ccccc2Cl)c1	0	2	0	-3	1	5
CC/C(=N\Nc1ccccc1)c1c(O)n(-c2ccccc2)c(=O)[nH]c1=O	7	-4	10	-3	10	99*
CCN(CC)c1ccc(/C=C/[N+](=O)[O-])cc1	7	-2	23	23	3	99*
C=CCN1C(=O)NC(=O)/C(=C/c2cc3c4c(c2)CCCN4CCC3)C1=O	2	-11	8	-6	-1	99*
COc1cc(C=NNC(=O)Cn2c([N+](=O)[O-])cnc2C)ccc1OC(=O)N(C)C	·	·	·	·	3	·
N/C(=N\[N+](=O)[O-])N/N=C/c1ccc(O)cc1	0	-6	-1	4	·	97*
CCC(c1nnnn1-c1ccc(OC)cc1)N1CCC(n2c(=O)[nH]c3ccccc32)CC1 (configuration not stated)	·	-3	·	·	·	·
Nc1cc(Cl)c2nonc2c1[N+](=O)[O-]	1	10	4	-10	16	97*
CN1C(=O)C(=Cc2ccc(SC3CCCCC3)o2)C(=O)N(C)C1=O	-3	-8	14	-4	3	88*
O=C(NN=CC1C(=O)NC(=S)N(c2ccccc2)C1=O)c1ccc(O)cc1 (configuration not stated)	·	·	·	·	1	·
SMILES	HDAC3 inhib	FAS TE block	M18AAP inhibitor	Rtt109 HAT inh	UCH37 inh	ALR H2O2 inh
O=C(CSC1c2ccccc2-c2ccccc21)NN=Cc1ccc(C(=O)O)cc1	·	·	·	·	2	·
CCN1CCN(c2ccc(N)c(C)c2)CC1	-4	-1	1	11	2	96*
COc1ccc(-n2c(O)c(/C(C)=N/Nc3ccccc3)c(=O)[nH]c2=O)cc1	3	-5	11	4	7	-13
COC(=O)C1=C(c2cccc3c2S(=O)(=O)c2ccccc2-3)C[C@@H]2CC[C@H]1N2C(=O)N1CCOCC1	-1	-4	·	1	8	0
CN1CCN(Cc2cc3c(cc2[N+](=O)[O-])OCO3)CC1	0	-2	26	-1	2	·
COc1c(C=C2C(=O)NC(=O)NC2=O)c(CCN(C)C(=O)c2ccccc2)cc2c1OCO2	9	-3	16	4	6	96*
COC(=O)C1=C(c2ccc(Cl)c(C(F)(F)F)c2)C[C@@H]2CC[C@H]1N2C(=O)NCCOc1ccccc1Cl	-1	24	·	3	2	-4
COc1ccccc1C=C1C(=O)NC(=S)NC1=O	·	-4	·	-3	-1	·
C=CCn1c(=O)c(C=Nc2cccc([N+](=O)[O-])c2)c(O)n(CCCC)c1=O	-7	42	-7	-6	7	-1
O=C(NN=CC1C(=O)NC(=S)N(c2ccccc2)C1=O)c1cc(Br)c(O)c(Br)c1 (configuration not stated)	·	·	·	·	-1	·
CCN(CC)CCC(=O)O[C@H]1CC[C@]2(C)C3CC[C@@]4(C)C(CC[C@]4(C)O)C3CC[C@H]2C1 (some centres not stated)	-4	-8	·	-6	0	-1
C=CCN1C(=O)/C(=C/c2cccs2)C(=O)NC1=S	0	-17	-3	-7	3	96*
Clc1ccc(COC(Cn2ccnc2)c2ccc(Cl)cc2Cl)c(Cl)c1 (configuration not stated)	19	22	-8	74*!	2	1
CC(=O)O[C@@H]1C=C[C@](C)(O)C[C@@H](C)CC=C[C@H]2[C@H](O)[C@@](C)(O)[C@@H](C)[C@H]3[C@H](Cc4ccccc4)NC(=O)[C@@]312	·	·	·	·	5	·
CCNc1ccc(P(=S)(N(C)C)N(C)C)cc1	6	-4	-11	-8	5	99*
COC(=O)C1C2c3ccccc3OC1(C)N=c1sc(=Cc3cnn(C)c3)c(=O)n12 (configuration not stated)	·	·	·	·	2	·
Clc1ccccc1CN1CCN(c2cccc3[nH]ccc23)CC1	4	6	6	1	6	97*
Oc1ccc(C2=CCNCC2)cc1O	-7	-13	·	2	0	99*
CCOc1ccc2nc(N=Nc3c(O)[nH]c(=S)[nH]c3=O)sc2c1	7	6	10	13	·	96*
NC(=O)Cn1cc(C=C2C(=O)NC(=O)NC2=O)c2ccccc21	1	-3	29*	0	4	-6
CCOC(=O)[C@]12Cc3cc(C)ccc3[C@H]1N(Cc1ccccc1)C(=O)c1ccccc12	·	25	·	7	2	·
COc1ccc(-n2nnnc2C(c2ccccc2)N2CCC3(CC2)C(=O)NCN3c2ccccc2)cc1 (configuration not stated)	·	14	·	·	·	·
O=C(N/N=C/c1c(O)n(Cc2ccc(F)cc2)c(=O)[nH]c1=O)c1ccccc1O	5	20	17	25	-33	97*
CNC(=O)ON=C(N)Cc1csc2ccccc12	·	·	·	·	1	·
COc1cccc(-n2c(/C=C/c3ccc(O)c(O)c3)nc3ccccc3c2=O)c1	6	-2	57*	0	-24	91*
